Measured values published in ChEMBL document CHEMBL4373713, “Effect of 1-Deoxynojirimycin Isolated from Mulberry Leaves on Glucose Metabolism and Gut Microbiota in a Streptozotocin-Induced Diabetic Mouse Model” (J Nat Prod, 2019).
Calls of active or inactive are those of the source.

Experiments:
Mus musculus [1] = assay: Antidiabetic activity in STZ-induced diabetic Kunming mouse assessed as increase in body weight gain at 62.5 to 125 mg/kg, po QD administered via gavage for 4 weeks and measured every 3 days for 28 day
Mus musculus [2] = assay: Antidiabetic activity in STZ-induced Kunming mouse model of diabetes assessed as increase in hepatic glycogen level at 31.25 to 125 m/kg, po administered QD administered via gavage for 4 weeks; type: functional, organism-based
Outline: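 Diabetic mice (high-fat diet plus STZ 35 mg/kg i.p.) were dosed by gavage once daily for 28 days at 31.25–125 mg/kg. After an overnight fast at endpoint, liver and plasma were collected. ALT, hepatic glycogen and pyruvic acid were measured with commercial kits.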

Mus musculus [3] = assay: Antidiabetic activity in STZ-induced Kunming mouse model of diabetes assessed as increase in Bifidobacterium level in feces at 31.25 to 125 mg/kg, po administered QD administered via gavage for 4 weeks by 16S rDNA based Illumina sequencing method; type: functional, organism-based
Mus musculus [4] = assay: Antidiabetic activity in STZ-induced Kunming mouse model of diabetes assessed as increase in GK expression level in liver at 62.5 to 125 m/kg, po administered QD administered via gavage for 4 weeks by Western blot analysis; type: functional, organism-based
Outline: (§1)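 Livers from diabetic mice after 28 days of daily gavage (31.25–125 mg/kg) were homogenized and spun at 14 000g, 4 °C. Proteins were run on 10% SDS-PAGE and transferred to PVDF, then blocked in 5% milk for 1 h. Primary antibodies (GK, PK, PFK, PCB, PEPCK, FBPase, G-6-Pase, p-IR Tyr999, p-IRS-1 Ser307) were applied for 1 h at 25 °C, followed by HRP anti-rabbit IgG and ECL detection. Mean ± SD, Duncan's test.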

Mus musculus [5] = assay: Antidiabetic activity in po dosed STZ-induced Kunming mouse model of diabetes assessed as reduction in fasting serum insulin level administered QD administered via gavage for 4 weeks; type: functional, organism-based
Outline: (§2)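 Fasting serum insulin was measured by commercial kit on plasma from orbital-sinus blood taken after an overnight fast at day 28. HOMA-IR was derived to assess insulin sensitivity. Diabetic mice were gavaged daily at 31.25–125 mg/kg. Mean ± SD, Duncan's test.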

Mus musculus [6] = assay: Antidiabetic activity in STZ-induced Kunming mouse model of diabetes assessed as increase in Lachnospiraceae level in feces at 31.25 to 125 mg/kg, po administered QD administered via gavage for 4 weeks by 16S rDNA based DNA sequencing analysis; type: functional, organism-based
Mus musculus [7] = assay: Antidiabetic activity in po dosed STZ-induced Kunming mouse model of diabetes assessed as increase in Bacteroidetes level in feces administered QD administered via gavage for 4 weeks by 16S rDNA based Illumina sequencing method; type: functional, organism-based
Mus musculus [8] = assay: Antidiabetic activity in STZ-induced Kunming mouse model of diabetes assessed as decrease in Ruminococcus level in feces at 31.25 to 125 mg/kg, po administered QD administered via gavage for 4 weeks by 16S rDNA based DNA sequencing analysis; type: functional, organism-based
Mus musculus [9] = assay: Antidiabetic activity in po dosed STZ-induced Kunming mouse model of diabetes assessed as reduction in fasting serum glucose level administered QD administered via gavage for 4 weeks and measured 2 weeks during compound dosing; type: functional, organism-based
Outline: (§3)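 Fasting serum glucose was taken from the tail tip on days 0, 7, 14, 21 and 28 in STZ (35 mg/kg i.p.)/high-fat-diet Kunming mice. Mice were gavaged once daily at 31.25, 62.5 or 125 mg/kg in 0.5 mL, n=10 per group.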

Mus musculus [10] = assay: Antidiabetic activity in STZ-induced Kunming mouse model of diabetes assessed as reduction in serum glucose level 125 mg/kg, po administered QD administered via gavage for 4 weeks and measured 4 weeks during compound dosing; type: functional, organism-based
Outline: as §3

Mus musculus [11] = assay: Antidiabetic activity in STZ-induced Kunming mouse model of diabetes assessed as decrease in TC level at 125 m/kg, po administered QD administered via gavage for 4 weeks; type: functional, organism-based
Outline: (§4)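 STZ/high-fat-diet diabetic Kunming mice (n=10/group) were gavaged daily for 28 days at 31.25–125 mg/kg. After an overnight fast, orbital-sinus blood was taken and plasma was spun at 1000g, 4 °C. TC, TG and HDL-C were measured by kit. LDL-C was calculated by Friedewald: TC − (HDL-C + TG/2.2), with TG below 4.5 mmol/L. Data are mean ± SD, Duncan's test.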

Mus musculus [12] = assay: Antidiabetic activity in STZ-induced Kunming mouse model of diabetes assessed as reduction in TG level at 31.25 to 125 m/kg, po administered QD administered via gavage for 4 weeks; type: functional, organism-based
Outline: as §4

Mus musculus [13] = assay: Antidiabetic activity in po dosed STZ-induced Kunming mouse model of diabetes assessed as decrease in IRS-1 (Ser 307 residues) expression in liver administered QD administered via gavage for 4 weeks by Western blot analysis; type: functional, organism-based
Outline: as §1

Mus musculus [14] = assay: Antidiabetic activity in STZ-induced Kunming mouse model of diabetes assessed as decrease in LDL-C level at 62.5 to 125 m/kg, po administered QD administered via gavage for 4 weeks; type: functional, organism-based
Outline: as §4

Mus musculus [15] = assay: Antidiabetic activity in STZ-induced Kunming mouse model of diabetes assessed as increase in HDL-C level at 31.25 to 125 m/kg, po administered QD administered via gavage for 4 weeks; type: functional, organism-based
Outline: as §4

Mus musculus [16] = assay: Antidiabetic activity in STZ-induced Kunming mouse model of diabetes assessed as down regulation of PEPCK expression level in liver at 62.5 to 125 m/kg, po administered QD administered via gavage for 4 weeks by Western blot analysis; type: functional, organism-based
Outline: as §1

Mus musculus [17] = assay: Antidiabetic activity in STZ-induced Kunming mouse model of diabetes assessed as decrease in Prevo-tellaceae UCG-001 level in feces at 62.5 to 125 mg/kg, po administered QD administered via gavage for 4 weeks by 16S rDNA based DNA sequencing analysis; type: functional, organism-based
Mus musculus [18] = assay: Antidiabetic activity in STZ-induced Kunming mouse model of diabetes assessed as decrease in Klebsiella level in feces at 62.5 to 125 mg/kg, po administered QD administered via gavage for 4 weeks by 16S rDNA based DNA sequencing analysis; type: functional, organism-based
Mus musculus [19] = assay: Antidiabetic activity in po dosed STZ-induced Kunming mouse model of diabetes assessed as reduction in HOMA-IR index level administered QD administered via gavage for 4 weeks; type: functional, organism-based
Outline: as §2

Mus musculus [20] = assay: Antidiabetic activity in STZ-induced Kunming mouse model of diabetes assessed as decrease in Prevo-tellaceae Ga6A1 level in feces at 31.25 to 125 mg/kg, po administered QD administered via gavage for 4 weeks by 16S rDNA based DNA sequencing analysis; type: functional, organism-based
Mus musculus [21] = assay: Antidiabetic activity in po dosed STZ-induced Kunming mouse model of diabetes assessed as increase in IR phosphorylation at (Tyr 999 residues) expression in liver administered QD administered via gavage for 4 weeks by Western blot analysis; type: functional, organism-based
Outline: as §1

Measured: Activity

OC[C@H]1NC[C@H](O)[C@@H](O)[C@@H]1O
active: Mus musculus [1] | Mus musculus [2] | Mus musculus [3] | Mus musculus [4] | Mus musculus [5] Dose-dependent effect | Mus musculus [6] | Mus musculus [7] Dose-dependent effect | Mus musculus [8] | Mus musculus [9] Dose-dependent effect | Mus musculus [10] | Mus musculus [11] | Mus musculus [12] | Mus musculus [13] Dose-dependent effect | Mus musculus [14] | Mus musculus [15] | Mus musculus [16] | Mus musculus [17] | Mus musculus [18] | Mus musculus [19] Dose-dependent effect | Mus musculus [20] | Mus musculus [21] Dose-dependent effect
